Hits are enriched below; roughly 3.7% of the tested compounds scored in any of these assays.
Kir21 inh – blocks the mouse Kir2.1 inward-rectifier potassium channel; P35561; HEK293-Kir2.1, FluxOR thallium flux fluorescence; active compounds read low; hit rate 0.85% among 310,000; B-score at 10 µM;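 active means fluorescence ratio B-score at or below minus 3 SD of library scores, with starting-brightness B-score within 2 SD, cut at about -4.2 in these data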;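 further: channel flux triggered by added potassium and thallium sulfate stimulus; B-score of peak minus minimum fluorescence over baseline after thallium stimulus; more negative B-score means stronger Kir2.1 block with less thallium influx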
KCNQ1 inh – human KCNQ1 channel inhibition; CHO-K1 KCNQ1, FluxOR thallium flux fluorescence; active compounds read high; B-score at 10 µM; hit rate 1.3% among 310,000; AID 2642; P51787;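 active means compounds whose thallium flux B-score, printed positive for inhibition, exceeds three library SD while starting fluorescence stays within three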;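 further: channel opened by potassium depolarization with thallium stimulus after 20 min compound exposure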
KCNK3 inh – human KCNK3 channel inhibition, primary screen. B-score at 10 µM. O14649. hit rate 0.84% among 340,000. CHO-KCNK3 thallium flux, FluxOR fluorescence; active compounds read low;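 active means B-score under library mean minus 4 SD, starting fluorescence ratio at most library mean plus 5 SD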;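 further: more negative B-score means stronger inhibition of thallium flux through KCNK3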
Target sequence (O14649 whole entry, looked up): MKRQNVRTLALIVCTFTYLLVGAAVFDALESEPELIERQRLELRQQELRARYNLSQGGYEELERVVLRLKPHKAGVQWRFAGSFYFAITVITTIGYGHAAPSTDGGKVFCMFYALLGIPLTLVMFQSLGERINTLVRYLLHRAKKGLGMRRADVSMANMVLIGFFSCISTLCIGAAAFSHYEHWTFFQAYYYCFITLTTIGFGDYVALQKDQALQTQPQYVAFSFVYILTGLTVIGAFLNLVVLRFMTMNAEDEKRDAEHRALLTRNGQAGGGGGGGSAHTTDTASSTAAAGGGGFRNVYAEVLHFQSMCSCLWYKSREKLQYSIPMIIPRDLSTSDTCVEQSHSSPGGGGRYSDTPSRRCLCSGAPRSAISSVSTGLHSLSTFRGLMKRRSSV
KCNK9 inh – inhibitors of human KCNK9 two-pore domain potassium channel | Q9NPC2 | HEK293 KCNK9, FluxOR thallium flux fluorescence; active compounds read low | B-score at 10 µM | hit rate 1.2% among 310,000 | AID 488922;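 active means ratio B-score over 3 SD below the library mean, with starting fluorescence within 5 SD of its mean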;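 further: negative B-score means less thallium flux so channel inhibition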
KCNQ1 pot – potentiates or activates the human KCNQ1 potassium channel; P51787; hit rate 0.35% among 310,000; B-score at 10 µM; AID 2648; CHO-K1 KCNQ1, thallium flux FluxOR fluorescence; active compounds read high;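 active means fluorescence ratio B-score, a plate-corrected score, at least three library SD, with initial intensity B-score within 5 SD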
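System: CHO-K1 cells stably expressing KCNQ1 / Medium: assay buffer for compound exposure, DMSO matched across wells / Reagent: thallium- and potassium-containing depolarizing buffer / Compound: one concentration, matched DMSO / Incubation: 20 min compound pretreatment at room temperature / Measured by: kinetic FluxOR fluorescence, 10 s baseline plus 110 s post-stimulus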
hERG rescue – compounds protecting human hERG from proarrhythmic drug block | activation (rescue from dofetilide block), less the hit threshold, % at 10 µM | AID 1511 | CHO-hERG, FluxOR thallium flux, dofetilide IC70 present | Q12809 | hit rate 0.51% among 310,000;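 active means activation above the mean of controls blocked by dofetilide plus 5 SD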;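 further: thallium influx through hERG after potassium depolarization seen as dye fluorescence rise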
KCNK9 block conf – confirmation of human KCNK9 potassium channel inhibitors | HEK293 KCNK9 cells, FluxOR thallium flux fluorescence | inhibition, % at 10 µM | AID 492992 | shares compounds with KCNK9 inh | hit rate 43% among 4,900;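 active means thallium signal inhibited by more than 5 SD of the compound-free buffer control wells, on both duplicate plates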;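 further: 0% = assay buffer control wells without compound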
Kir21 sel – selectivity of KCNK9 modulators against mouse Kir2.1 | shares compounds with KCNK9 inh | Kir2.1 cells, FluxOR thallium flux fluorescence | inhibition, % at 10 µM | hit rate 4% among 4,900;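 active means thallium signal drop more than 5 SD beyond the mean of the no-compound control wells, seen in both duplicate plates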;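 further: signal is fluorescence rise after thallium addition divided by baseline fluorescence; plate controls were assay buffer only for no effect and full block by chlorpromazine control for full effect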
KCNK9 uninduced – non-induced cell nonspecific activity of KCNK9 modulators. hit rate 40% among 4,900. inhibition, % at 10 µM. shares compounds with KCNK9 inh. non-induced KCNK9-HEK293, FluxOR thallium flux;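 active means thallium signal drop beyond 5 SD of the untreated control mean, on both duplicate plates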;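 further: plate controls were buffer only IC0 wells for no effect and SID17386958 at its maximal inhibitory level for full effect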
* marks the source's active call; other numbers are inactive results; i = inactive; · = no result given.

SMILES | Kir21 inh | KCNQ1 inh | KCNK3 inh | KCNK9 inh | KCNQ1 pot | hERG rescue | KCNK9 block conf | Kir21 sel | KCNK9 uninduced
Cc1csc(NC(=O)CSc2nc3ccccc3c3c2CCCC3)n1 | 1.6 | i | i | i | i | -1 | i | i | i
CCOC(=O)c1cccnc1SCC(=O)N(CC)c1cccc(C)c1 | -1.2 | i | i | i | i | -15 | i | i | i
COc1ccc(NC(=O)[C@@H]2CCCN2S(=O)(=O)c2ccccc2F)cc1S(=O)(=O)N1CCCCC1 | · | · | i | · | · | · | · | · | ·
O=C(COC(=O)c1ccccc1[N+](=O)[O-])c1ccc2c(c1)OCO2 | -0.1 | i | i | i | i | -14 | · | · | ·
CC(Oc1ccc(Br)cc1)C(=O)NCC(C)(C)N1CCOCC1 (stereo not drawn) | -1.5 | i | i | i | i | -4 | · | · | ·
Cc1ccc(-n2c(C)nc3c(cnn3-c3ccc(C)c(C)c3)c2=O)cc1C | 0.08 | i | i | i | i | -11 | i | i | i
O=C(NCc1ccc(F)cc1)c1noc2c1CCCC2 | 2.9 | i | i | i | i | -5 | · | · | ·
CCN(Cc1nc(-c2cccc(C)c2)no1)C(=O)c1ccco1 | 2.7 | i | i | i | i | -9 | · | · | ·
CCCCCCCCN1[C@@H](CC(=O)OC)c2cc(C(F)(F)F)ccc2S1(=O)=O | 2.2 | i | i | i | i | -10 | i | i | i
CCOC(=O)c1cc(-c2ccc(/C=C3/C(=O)N(c4ccc(C(=O)O)cc4)N=C3C)o2)ccc1Cl | 1.7 | i | i | i | i | -15 | i | i | i
COc1ccc(NC(=O)C2C3C=CC(C3)C2C(=O)O)cc1 (stereo not drawn) | 0.62 | i | i | i | i | -7 | · | · | ·
Cc1cc(C)c(S(=O)(=O)c2ccccc2)c(OC(=O)c2c(Cl)cc(Cl)cc2Cl)n1 | 0.88 | i | i | -10* | i | -7 | 52%* | i | 32%*
O=C(Nc1nnc(C2CC2)s1)c1cc(-c2ccccc2)nn1-c1ccccc1 | -0.18 | i | i | -9.4* | i | -6 | 30%* | i | i
C=CCOc1ccc(C2/C(=C(/O)c3ccc4c(c3)CC(C)O4)C(=O)C(=O)N2CCCN2CCOCC2)cc1 (stereo not drawn) | 0.8 | i | i | i | i | -9 | · | · | ·
COc1ccc(-c2coc3cc(OC(C)=O)ccc3c2=S)cc1 | · | · | i | · | · | · | · | · | ·
N#CCC(=O)N/N=C/c1ccc(N2N=C(c3ccccc3)CC2c2ccccc2)cc1 (stereo not drawn) | 0.06 | i | i | i | i | -1 | · | · | ·
Cc1c(C(=O)OCC(=O)c2c(N)n(CC(C)C)c(=O)n(C)c2=O)oc2ccccc12 | -1.2 | i | i | i | i | -14 | i | i | i
CC(C)(C)c1ccc(-n2ncc3c2CCCC3NC(=O)C2(C(N)=O)CC2)cc1 (stereo not drawn) | -1.2 | i | i | i | i | -13 | · | · | ·
COc1ccc(Nc2sc(C(=O)c3ccc(Cl)cc3)c(N)c2C(=O)Nc2ccccc2OC)cc1 | -0.12 | i | i | i | i | -6 | · | · | ·
Oc1ccccc1/C=N/NC(=S)NC1CC2C=CC1C2 (stereo not drawn) | -0.8 | i | i | i | i | -14 | · | · | ·
CCOC(=O)c1[nH]c(CN2CCN(c3ccc(OC)cc3)CC2)c(C(=O)OCC)c1C | -0.18 | i | i | i | i | -8 | i | i | i
CCn1cc(C2=NC(C)(C)CO2)c2ccccc21 | 0.27 | i | i | i | i | -8 | i | i | i
CCOC(=O)N1CCC(n2c(SCC(=O)NCCC3=CCCCC3)nc3ccccc3c2=O)CC1 | 1.8 | i | i | i | i | -21 | i | i | i
Cc1ccc(-c2cc3ccccc3nc2N2CCOCC2)cc1 | -1.1 | i | i | i | i | -11 | i | i | i
